This note sets out measurements from ChEMBL document CHEMBL2311539, “3,6-Diamino-4-(2-halophenyl)-2-benzoylthieno[2,3-b]pyridine-5-carbonitriles are selective inhibitors of Plasmodium falciparum glycogen synthase kinase-3” (J Med Chem, 2013).

The nature of test [1]: Inhibition of Plasmodium knowlesi recombinant His6-tagged GSK-3 expressed in Escherichia coli using GS-1 peptide as substrate after 30 mins by scintillation counting analysis in presence of gamma-33P-ATP. The gist of the method: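 P. knowlesi GSK3 gene in pBAD-Thio-TOPO, expressed in E. coli TOP10 (ampicillin, 37 °C, 0.02% arabinose for 4 h), Ni-NTA purified. Radiometric assay: 40 μM GS-1 peptide in buffer A pH 7.5 (MgCl2, EGTA, DTT, heparin, BSA) with 15 μM γ-33P-ATP, 30 min at 30 °C. P81 filter binding, scintillation counting. IC50 from triplicate dose-response curves.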

Test [2] has as its system Plasmodium falciparum. Nature of the test: Antiplasmodial activity against Plasmodium falciparum at 15 uM after 72 hrs by luciferase reporter gene assay. Type of test: functional. The gist of the method:
(§1)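 NF54:LUC P. falciparum erythrocytic stages (luciferase under hrp2 promoter) at 3% parasitemia, 25% hematocrit; compounds in RPMI-1640 with 1% DMSO, triplicate wells; untreated, DMSO-only and non-luciferase NF54 blank wells. […] Bright-Glo lysis, luminescence read.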

The target of test [3] is Insulin receptor (Homo sapiens) (UniProt P06213). As to the kind of experiment: Inhibition of IR-HIS (unknown origin) at 10 uM. An outline of the steps: (§2)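 Dundee human kinase selectivity panel (77 kinases); test compound at 1 and 10 μM, percentage kinase inhibition recorded.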
The target of test [4] is Tyrosine-protein kinase BTK (Homo sapiens) (UniProt Q06187). As to the kind of experiment: Inhibition of BTK (unknown origin) at 10 uM. An outline of the steps:
as §2

The target in test [5] is T1, Mitogen-activated protein kinase 15 (Homo sapiens) (UniProt Q8TD08).
T1 sequence (whole entry): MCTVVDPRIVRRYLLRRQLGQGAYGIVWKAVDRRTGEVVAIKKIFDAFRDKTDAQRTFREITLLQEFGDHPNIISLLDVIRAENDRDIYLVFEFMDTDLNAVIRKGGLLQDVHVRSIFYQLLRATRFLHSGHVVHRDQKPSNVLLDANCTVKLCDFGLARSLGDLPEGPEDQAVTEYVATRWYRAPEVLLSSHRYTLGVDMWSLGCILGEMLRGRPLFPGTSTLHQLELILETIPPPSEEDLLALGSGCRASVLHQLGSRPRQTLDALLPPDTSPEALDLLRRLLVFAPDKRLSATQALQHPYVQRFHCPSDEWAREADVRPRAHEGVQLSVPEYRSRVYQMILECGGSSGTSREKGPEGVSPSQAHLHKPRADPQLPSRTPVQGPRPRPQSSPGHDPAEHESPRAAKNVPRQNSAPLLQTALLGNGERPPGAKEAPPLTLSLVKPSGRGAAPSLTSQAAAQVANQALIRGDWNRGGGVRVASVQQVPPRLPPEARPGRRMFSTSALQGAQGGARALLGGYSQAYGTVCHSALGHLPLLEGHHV
Nature of the test: Inhibition of ERK8 (unknown origin) at 10 uM. An outline of the steps:
as §2

The subject of test [6] is Plasmodium falciparum. Nature of the test: Antiplasmodial activity against Plasmodium falciparum after 72 hrs by luciferase reporter gene assay. Type of test: functional, organism-based. The note with it: 48 h, in the assay text read “48 hrs” for “72 hrs”. The gist of the method: as §1
The target in test [7] is MAP kinase-activated protein kinase 2 (Homo sapiens) (UniProt P49137). Nature of the test: Inhibition of MAPKAP-K2 (unknown origin) at 10 uM. An outline of the steps:
as §2

Test [8] deals with Calcium/calmodulin-dependent protein kinase type 1 (Homo sapiens) (UniProt Q14012). Nature of the test: Inhibition of CAMK1 (unknown origin) at 10 uM. An outline of the steps:
as §2

A short description of test [9]: Inhibition of Trypanosoma brucei GSK-3.
The target of test [10] is Serine/threonine-protein kinase PAK 4 (Homo sapiens) (UniProt O96013). Nature of the test: Inhibition of PAK4 (unknown origin) at 10 uM. An outline of the steps:
as §2

Test [11] deals with Mitogen-activated protein kinase 14 (Homo sapiens) (UniProt Q16539). As to the kind of experiment: Inhibition of P38alpha MAPK (unknown origin) at 10 uM. The gist of the method: as §2
The nature of test [12]: Inhibition of pig GSK-3 by radiometric protein kinase assay. Details: species or system Sus scrofa. The gist of the method: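 Native affinity-purified porcine GSK-3 in the radiometric assay: 40 μM GS-1 peptide, 15 μM γ-33P-ATP, pH 7.5 Tris/MgCl2/EGTA/DTT/heparin/BSA buffer, 30 min at 30 °C, P81 filter binding and scintillation counting. IC50 from dose-response curves with triplicate points; top concentration 10 or 100 μM.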

Test [13] has as its target T2, Inhibitor of nuclear factor kappa-B kinase subunit epsilon (Homo sapiens) (UniProt Q14164).
T2 sequence (whole entry): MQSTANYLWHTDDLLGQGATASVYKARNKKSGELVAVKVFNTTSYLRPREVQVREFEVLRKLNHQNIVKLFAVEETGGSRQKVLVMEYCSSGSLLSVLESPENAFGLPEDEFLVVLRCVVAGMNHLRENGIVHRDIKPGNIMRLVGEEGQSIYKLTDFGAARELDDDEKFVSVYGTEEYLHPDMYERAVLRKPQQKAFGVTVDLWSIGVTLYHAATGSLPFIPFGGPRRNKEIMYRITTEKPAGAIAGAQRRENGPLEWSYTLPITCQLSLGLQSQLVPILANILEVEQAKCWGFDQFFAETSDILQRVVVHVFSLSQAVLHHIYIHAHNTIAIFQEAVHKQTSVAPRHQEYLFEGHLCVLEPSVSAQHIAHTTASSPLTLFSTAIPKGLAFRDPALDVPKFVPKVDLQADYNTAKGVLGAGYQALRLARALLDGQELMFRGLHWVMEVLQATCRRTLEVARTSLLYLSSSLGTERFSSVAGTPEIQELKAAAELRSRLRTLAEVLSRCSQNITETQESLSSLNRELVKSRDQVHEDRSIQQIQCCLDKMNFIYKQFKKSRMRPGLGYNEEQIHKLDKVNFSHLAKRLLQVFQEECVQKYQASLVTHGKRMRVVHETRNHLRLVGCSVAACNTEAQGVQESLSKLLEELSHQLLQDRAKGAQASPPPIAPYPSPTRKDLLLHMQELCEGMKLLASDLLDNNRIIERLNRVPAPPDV
As to the kind of experiment: Inhibition of IKK-epsilon (unknown origin) at 10 uM. An outline of the steps: as §2

The nature of test [14]: Inhibition of Toxoplasma gondii recombinant His6-tagged GSK-3 expressed in Escherichia coli using GS-1 peptide as substrate after 30 mins by scintillation counting analysis in presence of gamma-33P-ATP. The format is cell-free. The gist of the method:
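His6-tagged recombinant GSK-3 expressed in E. coli (TOP10/pBAD-Thio-TOPO for P. falciparum and T. gondii, arabinose-induced; BL21(DE3)-pRARE2/pET15 for C. parvum, IPTG at 15 °C), Ni-NTA purified. Assayed with 40 μM GS-1 phosphopeptide, 15 μM γ-33P-ATP in pH 7.5 Tris buffer with MgCl2, EGTA, DTT, heparin, BSA; 30 min, 30 °C; P81 paper, phosphoric acid washes, scintillation counting. DMSO controls; dose-response IC50, triplicate points.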

Test [15] deals with Dual specificity mitogen-activated protein kinase kinase 1 (Homo sapiens) (UniProt Q02750). As to the kind of experiment: Inhibition of MKK1 (unknown origin) at 10 uM. An outline of the steps: as §2
Dual specificity mitogen-activated protein kinase kinase 1 (Homo sapiens), sequence (Q02750 whole entry): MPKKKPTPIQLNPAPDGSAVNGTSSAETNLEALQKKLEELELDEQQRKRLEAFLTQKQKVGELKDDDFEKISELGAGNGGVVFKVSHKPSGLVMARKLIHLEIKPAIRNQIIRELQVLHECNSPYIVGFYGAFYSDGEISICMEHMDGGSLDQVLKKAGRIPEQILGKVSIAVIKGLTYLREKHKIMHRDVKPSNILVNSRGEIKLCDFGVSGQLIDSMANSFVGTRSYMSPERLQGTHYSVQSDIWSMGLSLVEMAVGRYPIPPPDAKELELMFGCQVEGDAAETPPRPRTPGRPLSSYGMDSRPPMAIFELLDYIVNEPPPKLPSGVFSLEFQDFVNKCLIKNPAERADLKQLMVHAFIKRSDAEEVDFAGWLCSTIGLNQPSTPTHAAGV

Serine/threonine-protein kinase PAK 4 (Homo sapiens), sequence (O96013 whole entry, looked up): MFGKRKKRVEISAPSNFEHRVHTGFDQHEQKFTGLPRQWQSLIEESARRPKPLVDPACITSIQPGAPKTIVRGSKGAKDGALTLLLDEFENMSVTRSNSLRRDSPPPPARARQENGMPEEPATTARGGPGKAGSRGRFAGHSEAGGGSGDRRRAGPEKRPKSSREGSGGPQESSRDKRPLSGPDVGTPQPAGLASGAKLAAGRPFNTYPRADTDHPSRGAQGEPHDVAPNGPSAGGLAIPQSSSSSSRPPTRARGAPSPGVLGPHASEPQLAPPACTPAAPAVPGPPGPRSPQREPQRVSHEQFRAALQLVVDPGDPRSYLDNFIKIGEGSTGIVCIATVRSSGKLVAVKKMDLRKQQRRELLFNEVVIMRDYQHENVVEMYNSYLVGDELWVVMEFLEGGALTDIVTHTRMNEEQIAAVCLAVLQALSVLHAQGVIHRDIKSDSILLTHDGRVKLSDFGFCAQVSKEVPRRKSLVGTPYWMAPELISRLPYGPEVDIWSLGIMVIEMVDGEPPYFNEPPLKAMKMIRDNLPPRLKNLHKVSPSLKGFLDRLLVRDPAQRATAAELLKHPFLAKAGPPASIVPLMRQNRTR
Calcium/calmodulin-dependent protein kinase type 1 (Homo sapiens), sequence (Q14012 whole entry, looked up): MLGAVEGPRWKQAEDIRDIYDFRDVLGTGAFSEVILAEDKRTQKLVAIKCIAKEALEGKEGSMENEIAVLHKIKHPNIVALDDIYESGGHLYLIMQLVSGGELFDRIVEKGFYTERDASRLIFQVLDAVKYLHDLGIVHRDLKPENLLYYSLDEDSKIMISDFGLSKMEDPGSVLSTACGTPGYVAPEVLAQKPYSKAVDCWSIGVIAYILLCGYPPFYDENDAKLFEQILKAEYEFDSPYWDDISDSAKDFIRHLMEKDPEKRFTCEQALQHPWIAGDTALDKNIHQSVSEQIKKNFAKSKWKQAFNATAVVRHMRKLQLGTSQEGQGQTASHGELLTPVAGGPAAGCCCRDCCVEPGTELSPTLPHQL
MAP kinase-activated protein kinase 2 (Homo sapiens), sequence (P49137 whole entry, looked up): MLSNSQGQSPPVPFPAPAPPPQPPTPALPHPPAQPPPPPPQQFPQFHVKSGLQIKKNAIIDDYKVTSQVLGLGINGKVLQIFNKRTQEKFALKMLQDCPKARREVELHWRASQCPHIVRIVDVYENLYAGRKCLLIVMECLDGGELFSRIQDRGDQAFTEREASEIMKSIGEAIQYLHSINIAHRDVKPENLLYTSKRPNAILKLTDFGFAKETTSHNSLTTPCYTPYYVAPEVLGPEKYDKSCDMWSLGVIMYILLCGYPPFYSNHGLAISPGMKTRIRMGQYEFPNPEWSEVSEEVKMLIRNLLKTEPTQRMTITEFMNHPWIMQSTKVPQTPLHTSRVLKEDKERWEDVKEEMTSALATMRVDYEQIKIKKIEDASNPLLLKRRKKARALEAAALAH
Tyrosine-protein kinase BTK (Homo sapiens), sequence (Q06187 whole entry): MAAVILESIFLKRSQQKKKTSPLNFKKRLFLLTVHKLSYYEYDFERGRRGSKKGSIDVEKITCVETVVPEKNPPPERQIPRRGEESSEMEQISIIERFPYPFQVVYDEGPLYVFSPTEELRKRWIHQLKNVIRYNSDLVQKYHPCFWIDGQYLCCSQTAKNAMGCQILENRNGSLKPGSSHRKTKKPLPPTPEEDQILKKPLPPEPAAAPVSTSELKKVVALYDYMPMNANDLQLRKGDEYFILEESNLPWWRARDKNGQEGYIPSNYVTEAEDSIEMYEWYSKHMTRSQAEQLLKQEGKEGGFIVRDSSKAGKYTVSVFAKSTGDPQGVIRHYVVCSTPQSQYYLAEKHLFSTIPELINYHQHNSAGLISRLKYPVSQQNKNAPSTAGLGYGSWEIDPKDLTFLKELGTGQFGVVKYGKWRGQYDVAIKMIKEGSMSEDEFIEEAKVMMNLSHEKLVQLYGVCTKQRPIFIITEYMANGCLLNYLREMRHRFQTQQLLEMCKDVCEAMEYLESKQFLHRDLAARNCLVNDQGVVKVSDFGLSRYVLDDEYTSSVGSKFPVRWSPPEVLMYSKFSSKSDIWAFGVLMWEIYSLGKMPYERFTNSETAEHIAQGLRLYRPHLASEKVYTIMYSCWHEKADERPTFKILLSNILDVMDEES
Mitogen-activated protein kinase 14 (Homo sapiens), sequence (Q16539 whole entry): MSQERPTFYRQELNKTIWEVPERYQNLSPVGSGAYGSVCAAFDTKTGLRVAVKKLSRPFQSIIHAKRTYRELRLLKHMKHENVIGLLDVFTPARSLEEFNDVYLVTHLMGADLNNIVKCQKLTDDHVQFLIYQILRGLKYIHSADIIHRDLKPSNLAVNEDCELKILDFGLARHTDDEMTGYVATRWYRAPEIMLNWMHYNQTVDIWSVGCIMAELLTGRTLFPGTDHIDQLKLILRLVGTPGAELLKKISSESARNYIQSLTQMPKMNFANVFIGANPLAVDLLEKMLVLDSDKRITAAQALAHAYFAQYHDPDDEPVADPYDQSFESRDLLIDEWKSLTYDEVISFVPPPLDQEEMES
Insulin receptor (Homo sapiens), sequence (P06213 28-758 limits assumed): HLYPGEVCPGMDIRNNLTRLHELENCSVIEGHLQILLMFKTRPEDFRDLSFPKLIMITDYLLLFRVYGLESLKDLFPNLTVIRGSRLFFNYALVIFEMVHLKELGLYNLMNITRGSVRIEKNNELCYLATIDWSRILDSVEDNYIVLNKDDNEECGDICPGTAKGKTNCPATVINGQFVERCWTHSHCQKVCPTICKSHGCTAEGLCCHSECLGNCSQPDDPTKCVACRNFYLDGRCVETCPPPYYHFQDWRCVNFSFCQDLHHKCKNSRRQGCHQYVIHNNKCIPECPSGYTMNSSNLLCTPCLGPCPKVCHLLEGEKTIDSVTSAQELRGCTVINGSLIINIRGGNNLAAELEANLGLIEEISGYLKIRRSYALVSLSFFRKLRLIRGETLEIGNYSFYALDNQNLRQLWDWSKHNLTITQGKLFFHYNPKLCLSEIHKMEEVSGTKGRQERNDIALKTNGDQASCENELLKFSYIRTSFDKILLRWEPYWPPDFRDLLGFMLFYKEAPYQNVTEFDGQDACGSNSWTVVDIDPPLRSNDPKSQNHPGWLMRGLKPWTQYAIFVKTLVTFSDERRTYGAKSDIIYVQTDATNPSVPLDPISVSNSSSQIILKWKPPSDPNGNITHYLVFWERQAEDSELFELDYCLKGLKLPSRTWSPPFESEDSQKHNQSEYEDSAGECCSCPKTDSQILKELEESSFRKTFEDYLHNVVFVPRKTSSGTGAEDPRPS
Insulin receptor (Homo sapiens), sequence (P06213 763-1382 limits assumed): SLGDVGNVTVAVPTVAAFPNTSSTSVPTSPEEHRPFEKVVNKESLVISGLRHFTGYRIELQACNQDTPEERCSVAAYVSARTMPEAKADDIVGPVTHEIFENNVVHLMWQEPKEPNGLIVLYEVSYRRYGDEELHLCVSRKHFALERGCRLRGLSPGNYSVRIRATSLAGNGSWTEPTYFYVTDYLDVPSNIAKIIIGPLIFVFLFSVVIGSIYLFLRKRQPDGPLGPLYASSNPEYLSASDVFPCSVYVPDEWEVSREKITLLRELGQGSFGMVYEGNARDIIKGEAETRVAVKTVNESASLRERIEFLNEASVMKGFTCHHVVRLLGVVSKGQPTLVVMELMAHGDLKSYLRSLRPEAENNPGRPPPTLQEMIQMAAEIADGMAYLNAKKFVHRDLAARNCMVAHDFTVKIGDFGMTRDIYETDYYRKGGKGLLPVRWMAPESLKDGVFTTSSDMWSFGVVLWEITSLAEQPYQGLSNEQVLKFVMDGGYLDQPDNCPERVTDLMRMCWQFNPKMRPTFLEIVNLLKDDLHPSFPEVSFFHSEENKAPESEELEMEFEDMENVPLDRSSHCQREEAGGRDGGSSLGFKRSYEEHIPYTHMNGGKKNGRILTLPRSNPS

Consider `N#Cc1c(N)nc2sc(C(=O)c3cccc(Cl)c3)c(N)c2c1-c1ccccc1Cl`, for which the IC50 in test [1] was 2.45 µM; in [9], > 100 µM; in test [12], > 10 µM; in [14], > 100 µM. Moreover, 15 µM produced 100% inhibition in test [2]. Further, the inhibition in [3], in test [4], in [5], in test [7], in [8] and in test [10] was > 50% in each case. The inhibition in test [11], in [13] and in [15] was > 50% throughout. Also, the midpoint of the response in test [6], the EC50, lay at 5.5 µM.
